Wee1 degr inh: Wee1 degradation inhibitors, primary screen, cell-based, HeLa, Wee1K328M-luciferase, luminescence. HeLa Luc-Wee1K328M stability; 100% = proteasome inhibitor MG132 effect. reporter increase, % at 5 µM. Wee1-like protein kinase (Homo sapiens), P30291. 1.2% of 220,000 active;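 active = activation above the mean of all tested compounds plus 3 SD, set per screening run, cut at about 8.8% in these data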;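 note: cells exposed to compound for 20 h before luminescence read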
PKD1 inh: inhibitors of human PKD1 kinase, biochemical, fluorescence polarization; PKD1 kinase fluorescence polarization assay; inhibition, % (no concentration beside the values); 0.056% of 200,000 active; AID 797, 2007
Arbovirus inh: antivirals against arbovirus infection, primary screen, cell-based, full library, 10K replicate subset; arbovirus infection cell-based antiviral screen; inhibition, % at 10 µM; 0.37% of 200,000 active; AID 1251, 2008; in the data active = inhibition above about 30%
Lmaj promast: Leishmania major promastigote growth inhibition, primary screen; inhibition, % at 10 µM; 9% of 200,000 active; Leishmania major promastigotes, resazurin fluorescence viability;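 note: promastigotes grown with compound for 44 hours at 28 °C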
CHOP inh: inhibitors of CHOP promoter induction, primary screen, cell-based, unfolded protein response, luciferase reporter; CHO-K1 CHOP-promoter luciferase, tunicamycin-induced, 15-18 h; inhibition, % at 10 µM; 3.8% of 220,000 active;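 active = compounds that reduced the stress-induced luciferase reporter signal by more than about 70% of percent inhibition, limit read from the data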
Rad51 HR inh: human RAD51 strand exchange inhibitors, primary screen, biochemical, fluorescence; 0.085% of 200,000 active; inhibition, % at 10 µM; hRad51 DNA strand exchange, fluorescence dequenching; DNA repair protein RAD51 homolog 1 (Homo sapiens), Q06609; AID 1385, 2008;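 active = inhibition above 40% at the single screening dose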
Target sequence (Q06609 whole entry, looked up): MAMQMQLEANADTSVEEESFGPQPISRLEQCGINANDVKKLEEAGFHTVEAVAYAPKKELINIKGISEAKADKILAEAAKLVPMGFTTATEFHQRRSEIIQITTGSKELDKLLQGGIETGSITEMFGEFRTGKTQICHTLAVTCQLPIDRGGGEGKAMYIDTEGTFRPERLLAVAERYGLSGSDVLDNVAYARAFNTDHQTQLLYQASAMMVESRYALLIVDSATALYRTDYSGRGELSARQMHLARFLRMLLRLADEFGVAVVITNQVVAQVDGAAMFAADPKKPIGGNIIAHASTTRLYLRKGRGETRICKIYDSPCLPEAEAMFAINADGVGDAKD
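System: human Rad51 nucleoprotein filaments preassembled on unlabelled ssDNA. Reagent: labelled 47-mer dsDNA for strand exchange. Schedule: 30-min compound preincubation and 15-min exchange, both room temperature. Measured by: FRET fluorescence dequenching, excitation 485 nm, emission 520 nm. Read-out: Fluorescence-based percent inhibition, control- and blank-normalised. Benchmarks: plate controls and plate blanks.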
Large screens that a line does not name were inactive; ! = not active in a repeat. Hits are enriched below; roughly 12% of the tested compounds scored in any of these assays. Cut-off read from the data, not from the text of the source, unless noted: active = inhibition above about 50%; inactive = the rest.

Cc1cc(NC(=O)Nc2cc(F)ccc2F)no1	none (no result: PKD1 inh, Arbovirus inh, Lmaj promast, Rad51 HR inh)
COc1ccc2c(C=Nc3c(C)n(C)n(-c4ccccc4)c3=O)c(O)n(Cc3ccco3)c(=O)c2c1	Lmaj promast 76!
O=C(Cc1ccc([N+](=O)[O-])cc1)N/N=C/c1ccc([N+](=O)[O-])o1	Lmaj promast 100
Cc1ccc(NC(=O)CCn2c(=O)oc3ccccc32)cc1	none
CC(C)(Oc1ccc(Cl)cc1)C(=O)NC1=NN(c2ccccc2)C(=O)C1	Arbovirus inh 35
N=C1Sc2ccccc2C2=NCCCN12	none (no result: Wee1 degr inh, PKD1 inh, Arbovirus inh, Lmaj promast, Rad51 HR inh)
O=C(CNc1cccc(Cl)c1)c1ccc(Cl)cc1	CHOP inh 74.9 (no result: Rad51 HR inh)
CC(=O)c1cc(-c2ccccc2)n(CC(=O)Nc2cc(C)cc(C)c2)c1C	CHOP inh 94
Cc1ccsc1-c1nc(-c2ccccc2)c(-c2ccccc2)[nH]1	CHOP inh 82
CCOC(=O)Nc1ccc(Oc2ccccc2)cc1	CHOP inh 73
CCCCN(CC)S(=O)(=O)c1ccc2c(c1)CCCN2C(C)=O	none
O=C(NC1CCCCC1)C(c1ccc2ncccc2c1)N(Cc1ccc2c(c1)OCO2)C(=O)c1cccs1 (stereo unspecified)	Lmaj promast 88
CCn1c(O)c(N=Nc2ccc3ccccc3n2)c2ccccc21	none (no result: PKD1 inh, Arbovirus inh, Lmaj promast, Rad51 HR inh)
CCC(Sc1ncccn1)C(=O)Nc1cc(C)on1 (stereo unspecified)	none
CC(=O)c1ccc2noc(-c3ccc(F)cc3)c2c1	none
CC1(c2nnc(Cc3ccccc3)o2)CC(c2ccncc2)=NO1 (stereo unspecified)	none (no result: Wee1 degr inh, PKD1 inh, Arbovirus inh, Lmaj promast, CHOP inh)
Cc1ccc(Oc2nccc(-c3ccc(Cl)cc3)n2)cc1	CHOP inh 78
Cc1ccc(NC(=O)C2CCN(S(=O)(=O)c3ccccc3)CC2)cc1	none
Cc1ccc(C(=O)C(c2ccccc2)N2Cc3ccccc3C2=N)cc1 (stereo unspecified)	Lmaj promast 99.0
Cc1ccc2nc(-c3ccc4c(c3)OCCO4)cn2c1	CHOP inh 94 (no result: PKD1 inh, Arbovirus inh, Lmaj promast)
CC(C)(C)n1cnnc1Sc1ncccc1[N+](=O)[O-]	none (no result: PKD1 inh, Arbovirus inh, Lmaj promast, Rad51 HR inh)
CCCCOc1ccc(C(=O)N/C(=C\c2ccc(OC)cc2)C(=O)OCc2ccco2)cc1	Lmaj promast 96.4 (no result: Rad51 HR inh)
COC(=O)C(CCSC)NC(=O)c1cc2c(n(-c3ccccc3)c1=O)CC(C)(C)CC2=O (stereo unspecified)	Lmaj promast 84
COCCn1c(SCC(=O)N2CCCCC2)nc2ccccc2c1=O	none
O=C(NCCNC(=O)c1ccc([N+](=O)[O-])cc1)c1ccncc1	none
CCCC(=O)Nc1ccc(Cl)c(NC(=O)c2ccc([N+](=O)[O-])cc2Cl)c1	none
Oc1ccc(-c2nc3ccc4ccccc4c3c3c2CCC3)cc1O	Wee1 degr inh 9.5
O=C(CSc1nnnn1-c1ccc(F)cc1)Nc1nc2ccccc2s1	CHOP inh 70
CC(C)CCNC(=O)CCc1nnc(COc2ccccc2)o1	none
CCOP(=O)(OCC)c1nc(-c2cccc3ccccc23)oc1N1CCOCC1	none
COc1ccc(OC)c(-c2cc(C(=O)Nc3c(C)nn(Cc4ccccc4C)c3C)no2)c1	none
CCCC(=O)Nc1cc(C)c2c(=O)oc3ccccc3c2n1	none (no result: Wee1 degr inh, PKD1 inh, Lmaj promast)
COc1ccccc1-[n+]1c(C)cc(/C=C2\Sc3ccccc3N2C)cc1C	CHOP inh 82 (no result: PKD1 inh, Arbovirus inh, Lmaj promast)
CCC(C)(C)NC(=O)/C=C/c1cnc2ccccc2n1	Lmaj promast 52
C(#CCN1CCCC1)CC(c1ccccc1)c1ccccc1	Lmaj promast 100.0
COc1cc(NC(=O)c2cc(Cl)nnc2Cl)cc(OC)c1OC	Wee1 degr inh 10
CCc1cccc(OCC(=O)Nc2ccc(S(=O)(=O)Nc3onc(C)c3C)cc2)c1	none (no result: Rad51 HR inh)
Cc1[nH]c2ccccc2c1C(=O)CSC(=S)N1CCCCC1	none (no result: Rad51 HR inh)
CCCCOc1ccc(CN2CCC(O)CC2)cc1	Lmaj promast 91
CCOC(=O)C1(CCCc2ccccc2)CCN(C(=O)Cn2nc(C)nc2C)CC1	none (no result: PKD1 inh, Arbovirus inh, Lmaj promast, Rad51 HR inh)
COC(=O)CN(c1cc(Cl)ccc1OC)S(=O)(=O)c1ccc(C)cc1	none (no result: PKD1 inh, Arbovirus inh, Lmaj promast)
Nc1c(-c2ccccc2)cnn1-c1cccc([N+](=O)[O-])c1	none
CSc1nc2c(c(-c3ccc(O)cc3)c1C#N)CCC2	CHOP inh 86
Cc1cccc(C(=O)O/N=C/c2c(N3CCOCC3)n(C)c3ccccc23)c1	Lmaj promast 99
COC(=O)C1=C(O)/C(=C\c2ccc(CNS(=O)(=O)c3ccc(Cl)cc3)o2)N=C1C	Lmaj promast 53 (no result: Rad51 HR inh)
O=C(CCCSc1nnc(SCCCC(=O)c2ccc(F)cc2)s1)c1ccc(F)cc1	none
Cc1cc(C)cc(N2C(=O)CC(Sc3ncn[nH]3)C2=O)c1 (stereo unspecified)	none
CCOC(=O)C(C)(C)N(Cc1ccccc1C)S(=O)(=O)c1ccc(Cl)c([N+](=O)[O-])c1	Lmaj promast 100 (no result: Rad51 HR inh)
Cc1cccc(Nc2ncnc3ccccc23)c1	Lmaj promast 88
c1ccc(CCN(Cc2ccccc2)C2CCN(C3CCCC3)CC2)cc1	Lmaj promast 91.8 (no result: Rad51 HR inh)
Cc1ccc(NC(=O)CSc2nnc(C)c(=O)n2N)c(C)c1	none (no result: Rad51 HR inh)
O=C1C(c2ccncc2)N(CCC2=CCCCC2)C(=O)CN1C1CCCCC1 (stereo unspecified)	none
CCN(C(=O)C(C)OC(=O)C1C(C(=O)OC)=C(C)NC(C)=C1C(=O)OC)c1ccccc1 (stereo unspecified)	none
CN(C)c1ccc(S(=O)(=O)N2CCCCC2)cc1NC(=O)COc1ccccc1F	none (no result: PKD1 inh, Arbovirus inh, Lmaj promast)
Cc1cc(/C=C2/C(=N)N3C(=NC2=O)SN=C3S(C)(=O)=O)c(C)n1-c1ccc(F)cc1	Arbovirus inh 37
CC(=O)N1CCN(c2ccc(Nc3ncnc4c3oc3ccccc34)cc2)CC1	Lmaj promast 62.3
COc1ccc(-c2csc3nc(C)n(-n4cccc4)c(=O)c23)cc1	none (no result: Arbovirus inh, CHOP inh)
CCCOc1ccc(CSc2nc3ccccc3[nH]2)cc1	CHOP inh 76 (no result: Rad51 HR inh)
COc1cc(CN2CCCC(CO)(Cc3ccccc3C)C2)cc2c1OCO2 (stereo unspecified)	Lmaj promast 69
COC(=O)CN1C(=S)N(c2ccc(OC)cc2)C(=O)/C1=C/c1ccc(OC)cc1	Lmaj promast 54
CCn1nc(C)c(CN2CCCC(CO)(Cc3ccccc3)C2)c1C (stereo unspecified)	Lmaj promast 61 (no result: Rad51 HR inh)
CC(=O)c1c(C)n(C)c2ccc(OC(=O)c3ccc([N+](=O)[O-])cc3)cc12	none
COc1cc(C)ccc1OCCOCCOc1ccccc1Br	none (no result: Rad51 HR inh)
c1ccc2c(c1)ncn2-c1ncnc2sc3c(c12)CCCC3	none
COC(=O)CN(c1cc(C(F)(F)F)ccc1Cl)S(C)(=O)=O	none
